# Bioassay records (PubChem)
# This is a sample that favours compounds with a hit; in the whole collection about 3% have one here.
# 5HT1a antag = 5-HT1a (human) receptor antagonism; P08908; CHO 5-HT1a Ga15 NFAT-bla reporter, antagonist mode; inhibition, % at 10 µM; 0.68% of 62,000 active; AID 612;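 active = inhibition above the mean of all tested compounds plus 3 SD, cut at about 43% in these data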;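 note: receptor stimulated by 5-CT agonist at 100 nM near EC80; beta-lactamase reporter measured by ratiometric fluorescence of a cleavable substrate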
# S1P3 agonist = activates the human S1P3 receptor; Q99500; S1P3 NFAT-BLA reporter cells, agonism, FRET ratio; relative to 1 µM S1P, basal subtracted; activation, % at 4.5 µM; 0.1% of 60,000 active; AID 373;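 active = activation above the screen-wide mean plus 3 SD, cut at about 4.5% in these data, passing the limit was not always enough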
#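 Material: Human S1P3 NFAT-BLA reporter CHO cells | Incubation: Overnight plating, 4 h compound 37 °C, 2 h substrate RT | Signal: FRET β-lactamase substrate fluorescence, excitation 405 nm, 460/535 nm emission ratio, background-subtracted | Compound: 4.5 µM final, single dose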
# 5HT1a ag = activates the human 5-HT1a serotonin receptor | P08908 | CHO 5-HT1a Ga15 NFAT-bla reporter, FRET ratio; 0% basal, 100% maximal reference agonist | activation, % at 10 µM | 0.56% of 65,000 active | AID 567;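 active = activation above the screen-wide mean activation plus 3 SD, cut at about 19% in these data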;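 note: 0% = DMSO wells and 100% = 5-CT at EC100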
# S1P1 ag pot = S1P1 (human) agonism or agonism potentiation | S1P1 CRE-bla cells, forskolin, beta-lactamase FRET, potentiator mode; S1P1 agonist co-added at EC20, 2 nM; 100% = saturating reference agonist, 0% = basal | activation, % at 9.5 µM | 0.57% of 56,000 active;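 active = activation above a cutoff set at the mean activation of all tested compounds plus 3 SD, cut at about 54% in these data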;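 note: forskolin at 4 µM as EC80 and the EC20 agonist is SEW2871; 100% = SEW2871 at its EC100 plus forskolin at EC80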
# Target sequence (P21453 whole entry, looked up): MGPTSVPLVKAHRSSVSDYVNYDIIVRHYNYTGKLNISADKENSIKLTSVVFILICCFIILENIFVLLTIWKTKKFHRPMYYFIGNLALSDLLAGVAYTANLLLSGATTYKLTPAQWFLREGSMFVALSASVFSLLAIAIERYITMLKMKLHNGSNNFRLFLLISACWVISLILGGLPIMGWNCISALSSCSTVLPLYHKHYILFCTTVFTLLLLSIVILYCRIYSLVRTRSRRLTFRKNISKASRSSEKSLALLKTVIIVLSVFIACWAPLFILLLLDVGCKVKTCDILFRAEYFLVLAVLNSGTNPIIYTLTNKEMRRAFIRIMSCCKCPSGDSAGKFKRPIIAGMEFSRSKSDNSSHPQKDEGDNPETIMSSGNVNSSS
# HTR1E antagonist = 5-HT1E (human) receptor antagonism | P28566 | CHO 5-HT1E Ga15 NFAT-bla reporter, FRET, antagonist | inhibition, % at 6 µM | 0.99% of 65,000 active | AID 571;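 active = inhibition above a set limit, the mean inhibition across every tested compound plus 3 SD, cut at about 29% in these data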;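 note: signal is the 460 over 535 nm emission ratio of beta-lactamase substrate; 0% = agonist plus DMSO wells and 100% = wells without agonist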
# HTR1E agonist = activates the human 5-HT1E serotonin receptor. P28566. 0.69% of 65,000 active. CHO 5-HT1E Ga15 NFAT-bla reporter, FRET; 0% DMSO wells, 100% control agonist wells. activation, % at 6 µM;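 active = activation above a set limit, the screen-wide mean activation plus 3 SD, cut at about 8.5% in these data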;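 note: 100% = positive control agonist at 1 µM giving full maximal response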
# The depositor's hits bear a star; . = not tested or not shown.
SMILES,5HT1a antag,S1P3 agonist,5HT1a ag,S1P1 ag pot,HTR1E antagonist,HTR1E agonist
CCCOC(=O)c1ccc(Oc2cn[nH]c2-c2ccc(OC)cc2O)cc1,46*,-1,0,36,26,-1
COc1ccc(C2C=C(c3cccs3)Nc3nc(CCCO)nn32)cc1 (centres undefined),28,0,-5,27,37*,-1
COc1cc2c(cc1OC)C(COc1ccc3c(C)cc(=O)oc3c1)N(C(=O)c1ccco1)CC2 (centres undefined),6,.,2,.,30*,0
c1ccc(Oc2ccc(-n3cnnn3)cc2)cc1,9,-1,0,-3,29*,-3
C=CCc1ccccc1OCC(O)CN1CCN(c2ccc(C)cc2)CC1 (centres undefined),73*,-1,-1,-8,6,0
Cc1nn(-c2ccccc2)c2sc(C(=O)OCC(=O)N3CCCCC3)cc12,2,5,-1,-32,-4,1
COc1cc(C2Nc3cccc4cccc(c34)N2)cc(OC)c1OC(C)=O,.,-1,-3,-10,-1,-1
O=C1CCCC2=C1C(c1ccccc1)CC(=O)N2c1ccccc1 (centres undefined),3,-1,0,13,-1,0
O=C(C1CCN(Cc2ccc(OCc3ccccc3)cc2)CC1)N1CCCC1,8,-1,-1,-23,-11,11*
CCOc1ccccc1NC(=O)Cn1nnc(-c2ccc(OCC)c(OCC)c2)n1,-12,-1,0,-11,-5,1
CS(=O)(=O)c1nc(-c2cccs2)cc(C(F)(F)F)n1,110*,.,-13,.,106*,2
CN1CCN(c2nc(-c3ccncc3)nc3ccccc23)CC1,-4,0,4,.,6,9.1*
O=C(CCc1nc(-c2ccccc2F)no1)NCCc1ccccc1Cl,4,-1,-2,-5,-18,15*
c1ccc(-c2nc3nonc3nc2-c2ccccc2)cc1,33,6.1*,-3,4,16,-1
CN(C)CCNC(=O)C(C(=O)c1ccc(F)cc1)n1ccccc1=O (centres undefined),4,-2,120*,-4,0,1
O=S1(=O)C=C(Sc2nnc(-c3ccccc3)o2)c2ccccc21,104*,0,-5,107*,106*,-2
CCCCn1c(NC(=O)c2ccccc2Cl)c(C#N)c2nc3ccccc3nc21,-13,1,27*,-37,7,8
CCOc1ccc(N2CC(C(=O)Nc3ccccc3F)CC2=O)cc1 (centres undefined),-11,.,1,.,-10,1
O=C(c1nc2n(n1)C(c1ccc(Cl)cc1)C=C(c1ccccc1)N2)N1CCOCC1 (centres undefined),28,0,-2,.,42*,-1
O=C(NCc1ccco1)c1cccc2ccccc12,9,-1,-3,6,11,-1
COc1ccc(Cn2nnnc2C(c2cccs2)N2CCN(c3ccccc3)CC2)cc1 (centres undefined),44*,-2,-1,18,7,0
COc1ccc(Cn2nnnc2C(c2ccc(N(C)C)cc2)N2CCC(C)CC2)cc1 (centres undefined),44*,-1,3,-2,10,1
Cc1c(-n2cc(C(=O)c3ccccc3O)cc(C#N)c2=O)c(=O)n(-c2ccccc2)n1C,-10,0,325*,3,-2,0
COC(=O)c1cc(Br)c(=O)n(CCN2CCCCC2)c1,17,-1,2,5,4,1
Cc1ccccc1-c1nc(CN2CCC(C(=O)NCCCN3CCOCC3)CC2)c(C)o1,0,0,2,-1,5,0
SMILES,5HT1a antag,S1P3 agonist,5HT1a ag,S1P1 ag pot,HTR1E antagonist,HTR1E agonist
CC1(C)CC(=O)C(C=NCC2CCN(C(=O)Nc3ccccc3)CC2)=C(O)C1,1,-2,-7,-7,0,0
CC(CCc1ccccc1)NC(=O)CSc1nc(N)cc(N)n1 (centres undefined),3,0,1,9,-5,58*
CCOC(=O)C1CCN(c2ncnc3c2oc2ccccc23)CC1,20,-1,0,97*,2,0
Cc1nc2ccccc2c2oc(C(=O)NCc3ccccn3)cc12,1,-1,34*,-36,-1,0
CC(C)CCNC(=O)Cn1c(NCCC(C)C)nc2c1c(=O)n(C)c(=O)n2C,-6,0,-2,6,-1,0
O=C(NCc1cccs1)C1CCN(c2ccc(S(=O)(=O)N3CCOCC3)cc2Cl)CC1,27,-2,1,16,40*,0
Cn1c(=O)oc2cc(S(=O)(=O)NCCC(=O)NC3CCCC3)ccc21,-9,0,-4,1,-9,0
Cc1ccc(S(=O)(=O)NC(CN2CCOCC2)=NCCNS(=O)(=O)c2ccccc2)cc1,4,0,-1,-1,-7,-1
CCn1c(SCC(=O)O)nc2sc3c(c2c1=O)CCC3,.,-2,0,-4,-7,0
COc1cccc(N2CCN(c3ncnc4c3cnn4-c3ccc(C)cc3C)CC2)c1,48*,-3,3,6,69*,3
CC1=C(C(=O)OC2CCCC2)C(c2ccc(C)o2)C2=C(CC(c3cccs3)CC2=O)N1 (centres undefined),45*,-2,0,14,39*,0
CSc1nc2ccc(Nc3nc(N4CCOCC4)nc(N4CCOCC4)n3)cc2s1,12,-1,0,-35,33*,-1
CCOC(=O)COc1cccc2c(=O)n(CC(=O)N3CCc4ccccc43)ccc12,6,-1,-1,-4,16,1
Cc1onc(-c2ccccc2Cl)c1C(=O)N1CCN(c2ccccc2)CC1,2,-1,1,-4,-5,0
COc1ccc(-c2nc(C#N)c(NC(C)c3ccccc3)o2)cc1OC (centres undefined),7,0,2,-93,24,0
N#CC1=C(c2ccccc2)N=P(N2CCOCC2)(N2CCOCC2)N=C1N1CCOCC1,-5,.,-5,.,7,-1
Nc1nc2ccccc2nc1N,3,-2,-2,-20,-6,0
N#Cc1c(-c2ccco2)cc(-c2cccnc2)nc1N,0,1,0,-74,38*,0
CCOC(=O)c1ccccc1NC(=O)Cn1c(-c2nonc2N)nc2ccccc21,80*,-2,-2,-19,74*,-2
O=C(O)c1cc2ccccc2n1-c1ccccc1,-9,-1,-1,-19,0,0
Cn1cc(C(=O)NCCc2ccccc2)c(=O)c2cc(S(=O)(=O)N3CCOCC3)ccc21,-3,0,-2,0,5,77*
COc1ccc(-c2nnc(SCC(=O)NC(=O)NCc3ccco3)o2)cc1,0,.,-2,.,-2,1
COc1ccccc1C(=O)NCCc1nc2ccccc2[nH]1,-22,0,3,-19,-10,1
COc1cc2c(cc1OC)CN(C(=O)Cc1ccc(OC)c(S(=O)(=O)N3CCOCC3)c1)CC2,-1,0,-1,4,6,25*
